Assay [1] relates to Influenza B virus. The experiment in a line: Antiviral activity against oseltamivir resistant Yamagata lineage of Influenza B virus (B/Massachusetts/2/2012) BX-51B infected in MDCK cells assessed as inhibition of virus-induced cytopathic effect measured after 45 hrs by CellTiter-Glo luminescence assay. The conditions noted are these: B/Massachusetts/02/2012 BX-51B. Format: functional, organism-based. Summed up: (§1)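 MDCK cells (5,000/well) were seeded one day before infection. Infection medium was high-glucose DMEM with 1% FBS and trypsin (1 μg/mL). Compounds were added at various concentrations and cells infected at MOI 0.1. After 45 h, viability was read by CellTiter-Glo luminescence. IC50 was taken from dose-response curves, as the mean of duplicate samples from three independent experiments.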
For orientation: Cytopathic effects are the visible damage that an infection or toxin causes in cultured cells.

Assay [2] deals with Influenza B virus. In words: Antiviral activity against oseltamivir resistant Victoria lineage of Influenza B virus (B/Brisbane/60/2008) BX-35 infected in MDCK cells assessed as inhibition of virus-induced cytopathic effect measured after 45 hrs by CellTiter-Glo luminescence assay. Format: functional, organism-based. As to conditions: B/Brisbane/60/2008 BX-35, MDCK. In outline: as §1

Structures are written as SMILES. pIC50: −log10 of the molar value.

For the molecule `CC1(C)CC[C@]2(C(=O)N[C@@H](CCCNC(=N)N)C(=O)O)CC[C@]3(C)C(=CC[C@@H]4[C@@]5(C)CC[C@H](O)C(C)(C)[C@@H]5CC[C@]43C)[C@@H]2C1`, the pIC50 (in general, the negative decadic logarithm of the IC50, by convention in mol/L) in the assay on Influenza B virus [1] is 4.34; in the assay on Influenza B virus [2] it was 4.21.

In the case of `CCOC(=O)C1=C[C@@H](OC(CC)CC)[C@H](NC(C)=O)[C@@H](N)C1` [OSELTAMIVIR PHOSPHATE], the pIC50 in the assay with Influenza B virus [1] and with Influenza B virus [2] was less than 4.00 throughout.

The values are drawn from ChEMBL document CHEMBL4406875, “Design, synthesis and biological evaluation of amino acids-oleanolic acid conjugates as influenza virus inhibitors” (Bioorg Med Chem, 2019).
